According to ChEMBL document CHEMBL1671655, “Anidulafungin is fungicidal and exerts a variety of postantifungal effects against Candida albicans, C. glabrata, C. parapsilosis, and C. krusei isolates” (2009):
≈ marks a conversion by molar mass, not a printed value. Calls of active or inactive are those of the source. The rule behind the calls is not given here. Starred links: 1 amine or outer side, 2 acyl side, 3 side chain; linkers in the order of their positions; H or OH if unused. Positions of bridges follow the written chain, without caps; N, C: chain ends. Non-standard residues stand in square brackets, D forms with d. Residues, ends and D or L forms follow the SMILES beside them. *: point of attachment. pTerphenylCO(4''-OnC5H11) = CCCCCOc1ccc(-c2ccc(-c3ccc(C(=O)*)cc3)cc2)cc1; Orn(4R-OH,5R-OH) = O=C([C@H](C[C@@H](O)[C@@H](O)N[*:3])N[*:1])[*:2]; hTyr(3S-OH,4S-OH) = N[C@H](C(=O)O)[C@H](O)[C@@H](O)c1ccc(O)cc1; Pro(3S-OH,4S-Me) = C[C@H]1CN[C@H](C(=O)O)[C@H]1O; Hyp = O=C(O)[C@@H]1C[C@@H](O)CN1

Assays:
Nakaseomyces glabratus [1] = assay: Antifungal activity against Candida glabrata isolate 3 assessed as time period for bacterial growth inhibition at 16 times MIC after 1 hr drug exposure; type: functional
Outline: (§1)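 Inoculum of about 1 x 10^5 to 5 x 10^5 CFU/ml in MOPS-buffered RPMI (pH 7.0), shaken at 35°C and exposed to drug for 1 h. Cells then washed and centrifuged three times and resuspended in drug-free warm RPMI. Samples plated on SDA at 0, 2, 4, 8, 12, 24 and 48 h, with CFU counted after 48 h at 35°C. Run twice per isolate; values are means.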

Nakaseomyces glabratus [2] = assay: Increase in susceptibility to SDS in Candida glabrata isolate 1 assessed as cell wall damage at 4 times MIC after 1 hr relative to control; type: functional, organism-based
Outline: (§2)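 Cells recovered 8 h after a 1-h drug exposure were grown in YPD with 1% glucose to exponential phase and adjusted to OD599 0.1. Undiluted culture and 10-fold serial dilutions were spotted onto YPD plates containing SDS (0.01 to 0.04%), then incubated 72 h at 30°C. Growth compared with unexposed control cells; triplicate.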

Candida parapsilosis [3] = assay: Antifungal activity against Candida parapsilosis isolate 1 assessed as time period for bacterial growth inhibition at 16 times MIC after 1 hr drug exposure; type: functional; outline: as §1
Nakaseomyces glabratus [4] = assay: Fungicidal activity against Candida glabrata isolate 1 assessed as log reduction in bacterial count at MIC after 48 hrs by time-kill analysis; type: functional; conditions: isolate 1, 48 h
Outline: (§3)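 Isolates subcultured twice on SDA, suspended to 0.5 McFarland, giving ~1 x 10^5 to 5 x 10^5 CFU/ml in MOPS-buffered RPMI 1640 (pH 7.0) with or without drug at multiples of MIC (MIC by CLSI M27-A3). Tubes shaken at 35°C with continuous drug. Sampled at 0–48 h, diluted 10-fold and plated on SDA; CFU counted after 48 h at 35°C. Run twice per isolate; means.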

Nakaseomyces glabratus [5] = assay: Fungicidal activity against Candida glabrata isolate 2 assessed as log reduction in bacterial count at 16 times MIC after 48 hrs by time-kill analysis; type: functional; conditions: isolate 2, 48 h; outline: as §3
Candida parapsilosis [6] = assay: Fungicidal activity against Candida parapsilosis isolate A assessed as log reduction in bacterial count at MIC after 48 hrs by time-kill analysis; type: functional; conditions: Lodderomyces parapsilosis
Outline: (§4)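 Isolates subcultured twice on SDA, then suspended to 0.5 McFarland and diluted into RPMI 1640 (MOPS, pH 7.0) with or without anidulafungin, giving about 1 x 10^5 to 5 x 10^5 CFU/ml. Tubes were shaken at 35°C. Samples were taken at 0, 2, 4, 8, 12, 24 and 48 h, serially diluted 10-fold, plated on SDA, and CFU counted after 48 h at 35°C. Each isolate was run twice; mean values.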

Candida albicans [7] = assay: Increase in susceptibility to SDS in Candida albicans isolate 1 assessed as cell wall damage at MIC after 1 hr relative to control; type: functional, organism-based; outline: as §2
Candida albicans [8] = assay: Increase in susceptibility to calcofluor white in Candida albicans ATCC 90028 assessed as cell wall damage at MIC after 1 hr relative to control; type: functional, organism-based
Outline: (§5)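 Cells recovered 8 h after a 1-h drug exposure were grown to exponential phase in YPD with 1% glucose and adjusted to OD599 0.1. Undiluted and 10-fold serially diluted cultures were spotted onto YPD plates containing calcofluor white, then incubated at 30°C for 72 h. Growth compared with no-drug control cells; triplicate.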

Pichia kudriavzevii [9] = assay: Antifungal activity against Candida krusei by NCCLS M27A broth microdilution method; type: functional
Pichia kudriavzevii [10] = assay: Antifungal activity against Candida krusei isolate ATCC 6258 assessed as time period for bacterial growth inhibition at 16 times MIC after 1 hr drug exposure; type: functional; outline: as §1
Candida parapsilosis [11] = assay: Increase in susceptibility to calcofluor white in Candida parapsilosis isolate 1 assessed as cell wall damage at MIC after 1 hr relative to control; type: functional, organism-based
Outline: (§6)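 Candida given a 1-h anidulafungin pulse in MOPS-buffered RPMI 1640 (pH 7.0) at 35°C, washed three times by centrifugation, and regrown drug-free. Cells collected 8 h later, grown in YPD with 1% glucose to exponential phase, and set to OD599 0.1. Undiluted culture and 10-fold dilutions (4 µl) spotted on YPD plates with calcofluor white, then 30°C for 72 h. Triplicate; compared with no-drug cells.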

Nakaseomyces glabratus [12] = assay: Antifungal activity against Candida glabrata isolate 1 assessed as cell wall damage at MIC by Transmission electron microscopy; type: functional, organism-based
Outline: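 Cells recovered 8 h after a 1-h drug exposure were grown on SDA for 24 h at 35°C. Colonies fixed at 4°C in 0.1 M cacodylate (pH 7.2) with 2% glutaraldehyde and 2% paraformaldehyde, ethanol-dehydrated and embedded in Lowicryl K4M. Thin sections examined by transmission EM.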

Pichia kudriavzevii [13] = assay: Increase in susceptibility to SDS in Candida krusei isolate ATCC 6258 assessed as cell wall damage at MIC after 1 hr relative to control; type: functional, organism-based; outline: as §2
Candida parapsilosis [14] = assay: Antifungal activity against Candida parapsilosis isolate 1 assessed as time period for bacterial growth inhibition at 4 times MIC after 1 hr drug exposure; type: functional; outline: as §1
Candida albicans [15] = assay: Antifungal activity against Candida albicans isolate 1 by CLSI M27-A3 broth microdilution method; type: functional
Outline: (§7)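 CLSI M27-A3 broth microdilution in RPMI 1640 buffered to pH 7.0 with MOPS. Starting inoculum 0.5 x 10^3 to 2.5 x 10^3 cells/ml, incubated at 35°C. MIC read as the lowest concentration giving >50% growth reduction versus control. Each isolate tested on at least three occasions.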

Candida albicans [16] = assay: Fungicidal activity against Candida albicans isolate 2 assessed as log reduction in bacterial count at 4 times MIC after drug exposure for 1 hr followed by washout measured after 48 hrs in the absence of drug by PAFE study; type: functional
Outline: (§8)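 Starting inoculum ~1 x 10^5 to 5 x 10^5 CFU/ml in MOPS-buffered RPMI 1640 (pH 7.0) with drug at multiples of the CLSI M27-A3 MIC. After 1 h at 35°C, cells washed and centrifuged three times at 1,400 x g for 10 min, then resuspended in warm drug-free RPMI. Shaken at 35°C and plated on SDA at 0–48 h; CFU counted after 48 h. Run twice per isolate; means.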

Candida parapsilosis [17] = assay: Fungicidal activity against Candida parapsilosis isolate S assessed as log reduction in bacterial count at 16 times MIC after 48 hrs by time-kill analysis; type: functional; conditions: Lodderomyces parapsilosis; outline: as §4
Nakaseomyces glabratus [18] = assay: Antifungal activity against Candida glabrata isolate 2 by CLSI M27-A3 broth microdilution method; type: functional; outline: as §7
Candida albicans [19] = assay: Antifungal activity against Candida albicans assessed as time period for bacterial regrowth inhibition after 1 hr drug exposure; type: functional
Nakaseomyces glabratus [20] = assay: Increase in susceptibility to calcofluor white in Candida glabrata isolate 1 assessed as cell wall damage at 4 times MIC after 1 hr relative to control; type: functional, organism-based; outline: as §5
Nakaseomyces glabratus [21] = assay: Fungicidal activity against Candida glabrata isolate 3 assessed as log reduction in bacterial count at MIC after 48 hrs by time-kill analysis; type: functional; conditions: isolate 3, 48 h; outline: as §3
Candida albicans [22] = assay: Fungicidal activity against Candida albicans isolate 1 assessed as log reduction in bacterial count at 4 times MIC after drug exposure for 1 hr followed by washout measured after 48 hrs in the absence of drug by PAFE study; type: functional; outline: as §8
Nakaseomyces glabratus [23] = assay: Antifungal activity against Candida glabrata isolate 1 assessed as time period for bacterial growth inhibition at 4 times MIC after 1 hr drug exposure; type: functional; outline: as §1
Candida parapsilosis [24] = assay: Increase in susceptibility to calcofluor white in Candida parapsilosis isolate A assessed as cell wall damage at MIC after 1 hr relative to control; type: functional, organism-based; outline: as §6

CCCCCOc1ccc(-c2ccc(-c3ccc(C(=O)N[C@H]4C[C@@H](O)[C@@H](O)NC(=O)[C@@H]5[C@@H](O)[C@@H](C)CN5C(=O)[C@H]([C@@H](C)O)NC(=O)[C@H]([C@H](O)[C@@H](O)c5ccc(O)cc5)NC(=O)[C@@H]5C[C@@H](O)CN5C(=O)[C@H]([C@@H](C)O)NC4=O)cc3)cc2)cc1 [ANIDULAFUNGIN] ({pTerphenylCO(4''-OnC5H11)}-[Orn(4R-OH,5R-OH)]T[Hyp][hTyr(3S-OH,4S-OH)]T[Pro(3S-OH,4S-Me)]; lactam 1-C)
Time (Nakaseomyces glabratus [1]): 8 h
Activity (Nakaseomyces glabratus [2]): Active
Time (Candida parapsilosis [3]): 8 h
log reduction (Nakaseomyces glabratus [4]): 1.8 log CFU/ml
log reduction (Nakaseomyces glabratus [5]): 3.14 log CFU/ml
log reduction (Candida parapsilosis [6]): 1.76 log CFU/ml
Activity (Candida albicans [7]): Active
Activity (Candida albicans [8]): Active
MIC90 (Pichia kudriavzevii [9]): 0.06 µg/mL (≈ 0.0526 µM)
Time (Pichia kudriavzevii [10]): 8 h
Activity (Candida parapsilosis [11]): Active
Activity (Nakaseomyces glabratus [12]): Active
Activity (Pichia kudriavzevii [13]): Active
Time (Candida parapsilosis [14]): 8 h
MIC (Candida albicans [15]): 0.015 µg/mL (≈ 0.0132 µM)
log reduction (Candida albicans [16]): 1.24
log reduction (Candida parapsilosis [17]): 3.11 log CFU/ml
MIC (Nakaseomyces glabratus [18]): 0.03 µg/mL (≈ 0.0263 µM)
Time (Candida albicans [19]): >=12 hr
Activity (Nakaseomyces glabratus [20]): Active
log reduction (Nakaseomyces glabratus [21]): 1 log CFU/ml
log reduction (Candida albicans [22]): 1.18
Time (Nakaseomyces glabratus [23]): 8 h
Activity (Candida parapsilosis [24]): Active
